Compound activity deposited in PubChem by The Scripps Research Institute Molecular Screening Center.
OX1R antag-1: antagonists of human orexin 1 receptor; O43613; CHO/OX1R cells, Fluo-8 calcium fluorescence, orexin A; inhibition, % at 5 µM; actives 0.43% (n = 330,000);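 active = inhibition above its plate's threshold, mean inhibition of all tested compounds on the plate plus 3 SD, cut at about 37% in these data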;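 note: 0% = orexin A challenge wells and 100% = SB-334867-A antagonist wells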
Target sequence (O43613 whole entry, looked up): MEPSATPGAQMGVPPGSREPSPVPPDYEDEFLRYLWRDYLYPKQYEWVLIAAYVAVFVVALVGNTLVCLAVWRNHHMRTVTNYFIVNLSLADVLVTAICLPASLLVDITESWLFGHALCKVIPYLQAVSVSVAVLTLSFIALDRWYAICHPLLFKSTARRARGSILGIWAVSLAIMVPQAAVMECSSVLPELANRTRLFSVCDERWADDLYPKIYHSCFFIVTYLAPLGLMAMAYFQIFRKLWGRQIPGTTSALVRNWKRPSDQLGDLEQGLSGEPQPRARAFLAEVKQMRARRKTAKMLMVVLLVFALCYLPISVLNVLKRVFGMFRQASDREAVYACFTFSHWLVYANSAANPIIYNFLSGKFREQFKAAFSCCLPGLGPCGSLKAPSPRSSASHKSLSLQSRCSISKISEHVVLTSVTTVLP
CHO parental Ca: signal in parental CHO cells, OX1R antagonist counter-screen; parental CHO-K1, ATP-induced calcium, Fluo-8 fluorescence; inhibition, % at 5.6 µM; actives 0.63% (n = 330,000); AID 463079;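 active = inhibition above that plate's mean sample inhibition plus 3 SD, cut at about 26% in these data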;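 note: 0% = ATP-challenged DMSO wells and 100% = DMSO wells without ATP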
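Test system: untransfected parental CHO cell line. Compound: one dose, 5.6 µM nominal. Detection: intracellular calcium via Fluo-8 no-wash fluorescent dye. Measure: % inhibition. Benchmarks: ATP-challenged DMSO wells low, unchallenged DMSO wells high.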
CHO-K1 Ca antag: counter-screen for M1 antagonists: effect in parental CHO-K1 cells | ATP-induced calcium, Fluo-8 fluorescence | inhibition, % at 3 µM | actives 0.6% (n = 360,000) | AID 602250;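 active = inhibition above a per-plate cutoff, the plate's mean sample inhibition plus 3 SD, cut at about 24% in these data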;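 note: 0% = DMSO plus EC80 ATP and 100% = DMSO alone without ATP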
M1 ag parental: M1 agonist counterscreen hit in parental CHO-K1 cells | Fluo-8 calcium fluorescence; scaled to maximal ATP response, vehicle zero | activation, % at 3 µM | actives 0.48% (n = 360,000); in the data active = activation above about 15%;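 note: untransfected CHO-K1 host cells lacking M1 receptor as counterscreen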
CHO-K1 Ca PAM: M1 PAM counterscreen hit in parental CHO-K1 cells; ATP EC20, Fluo-8 calcium fluorescence; 0% at ATP EC20, 100% at ATP max; activation, % at 3 µM; actives 0.02% (n = 360,000);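 active = activation above the run cutoff, the mean activation of all test compounds plus 3 SD, cut at about 40% in these data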;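 note: peak over basal fluorescence ratio in a 140 s read after ATP addition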
OX1R antag-2: blocks the human orexin 1 receptor; OX1R-expressing cells, FRET antagonist read-out; inhibition, % at 6.6 µM; actives 1.8% (n = 330,000); in the data active = inhibition mostly above about 38%, no sharp cut-off; inactive = mostly below about 40%;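 note: 0% = agonist challenge alone and 100% = reference antagonist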
The depositor's hits bear a star; nt = not tested or not shown. This is a sample that favours compounds with a hit; in the whole collection about 2.9% have one here.

SMILES	OX1R antag-1	CHO parental Ca	CHO-K1 Ca antag	M1 ag parental	CHO-K1 Ca PAM	OX1R antag-2
O=[N+]([O-])c1cc(Cl)ccc1N1CCCC1	-1.9	-3.6	-5.7	0.3	13.8	6.4
CCCCOc1ccc(OCCSc2nc3ccccc3n2CC(=O)O)cc1	8.2	-9.1	5.4	-0.1	0.7	15.8
Cc1ccc(-c2csc(NC(=O)c3cc([N+](=O)[O-])ccc3N3CCOCC3)n2)cc1	-9.0	1.5	-3.2	0.1	5.5	0.4
Cn1c(=O)c2cc(NC(=S)NCc3ccccc3F)ccc2n1C	nt	nt	-11.3	0.9	15.5	nt
CN(CC(=O)Nc1cccc(F)c1)C(=O)c1ccccc1Cc1ccccc1	-11.6	-11.5	-3.3	1.9	-6.0	30.8
O=C(Nc1ccccc1F)c1ccc([N+](=O)[O-])s1	-2.1	2.2	-11.4	0.8	28.2	38.5*
Fc1ccc2[nH]c3c(NCc4ccccc4)ncnc3c2c1	2.6	70.0*	33.7*	19.1*	-23.1	59.1*
CC(NC(=S)Nc1ccc(OC(F)F)c(Cl)c1)C(C)(C)C (centres undefined)	37.8*	34.3*	7.3	11.7	2.6	24.4
Cc1n[nH]c(C)c1N1C(=O)c2cccc3c(N4CCCCCC4)ccc(c23)C1=O	90.2*	75.8*	55.4*	83.5*	-2.8	14.3
COc1cc(NC(=O)c2ccccc2)c(OC)cc1NC(=O)CN1C(=O)NC2(CCCCC2)C1=O	-15.8	-22.5	-6.3	0.1	-4.7	3.8
Cc1ccc(NC(=O)C(=O)c2ccc(C)cc2)cc1	-13.1	2.6	-15.9	0.9	14.2	18.7
Cc1[nH]n(-c2ccccc2)c(=O)c1/C=N/NC(=O)c1ccc(O)cc1O	-20.7	-11.1	-6.6	-1.2	8.2	36.6*
COC(=O)c1ccccc1NC(=O)CCc1ccccc1	-12.4	-14.6	24.1*	-0.2	-11.7	23.8
O=S(=O)(c1ccc(Br)s1)N1CCN(CCc2ccccc2)CC1	-21.2	-18.4	-0.6	-0.1	15.7	0.1
CCc1nnc(SCC(=O)NC2CCCC2)nc1CC	-5.9	-2.5	32.7*	-0.2	-6.0	11.7
COc1ccccc1NC(=O)N1c2ccc(F)cc2CCC1C (centres undefined)	-20.7	7.2	24.0*	-0.1	-8.7	13.6
Cc1ccnn1CC(=O)N/N=C/c1cccs1	-11.5	-12.5	-7.3	0.3	18.6	8.7
Cc1c(C(=O)N2CCCCC2)nn(-c2ccc(Cl)cc2)c(=O)c1C#N	-23.2	-20.1	-22.6	-0.5	19.4	60.9*
O=C1CCCc2c1nc(-c1ccc([N+](=O)[O-])cc1)n2O	-13.7	1.0	-8.3	1.7	12.7	48.4*
O=C1C(Cl)=C(N2CCN(c3ccccc3[N+](=O)[O-])CC2)C(=O)c2ccccc21	-12.3	-15.4	5.2	0.4	-2.6	54.9*
CCN1CCN(C(=O)c2cc(COc3ccc(F)c(F)c3)on2)[C@@H](C)C1=O	nt	nt	-8.6	5.9	15.2	nt
COc1cc(-c2cc3nc(NCCOc4ccccc4)ccn3n2)cc(OC)c1OC	nt	nt	-13.7	5.3	18.3	nt
CCN(C(=O)CSc1nc2cc(C(=O)OC)ccc2c(=O)n1Cc1ccco1)c1cccc(C)c1	-23.5	-20.4	26.2*	-0.6	-4.9	6.1
CCOc1ccccc1NC(=O)Cn1nnc(C(=O)NCc2ccc3c(c2)OCO3)c1N	-22.9	-21.2	-7.7	2.8	12.7	19.2
O=C(NCc1ccccc1)/C(=C\c1cccc([N+](=O)[O-])c1)NC(=O)c1ccco1	nt	nt	-2.5	0.0	13.9	nt
SMILES	OX1R antag-1	CHO parental Ca	CHO-K1 Ca antag	M1 ag parental	CHO-K1 Ca PAM	OX1R antag-2
FC(F)(F)c1cccc(NC(=S)NCc2ccc(Cl)cc2)c1	8.0	9.9	22.0	16.9*	8.8	19.1
COc1ccc(OC)c(-n2c(Cn3c(-c4ccccn4)nc4ccccc43)n[nH]c2=S)c1	3.7	-12.7	9.4	0.1	-11.3	58.9*
Cc1ccc(CNC(=O)C(=O)NCC2OCCCN2S(=O)(=O)c2ccc(F)cc2)cc1 (centres undefined)	-23.8	-21.1	0.3	1.0	-2.5	18.1
O=C(NCc1ccccc1)c1cccc(NC(=O)C2CCCC2)c1	nt	nt	-4.0	1.5	5.9	nt
CCCCN(C(=O)c1ccc([N+](=O)[O-])s1)c1c(N)n(CCCC)c(=O)[nH]c1=O	-20.9	-9.2	3.0	-0.4	9.6	62.6*
CSc1cccc(NC(=O)CN(C)S(=O)(=O)c2ccc(C)cc2)c1	51.2*	30.4	-6.1	3.4	9.9	78.2*
CC(=O)Oc1cccc(Nc2ncnc3ccccc23)c1	-10.5	-8.2	-2.8	0.6	10.6	7.5
CCc1nc(C)cn1S(=O)(=O)c1cc(C)c(OC)c(C)c1C	1.7	31.4*	-3.3	7.3	7.2	23.5
